These results are taken from article PMC7188312 (Nature, 2019).

One data set has as its target BAM complex, wild type (Escherichia coli, UniProt P0A940). In words: BAM folding assay. The data set is classed as biochemical, E. coli. To be noted: WT BAM-nanodiscs, increasing concentrations.
For another data set, the target named is WT BAM (BamA of BAM) (Escherichia coli, UniProt P0A940). In words: Isothermal Titration Calorimetry. The settings on record: same concentration range as darobactin. The class given is binding, E. coli. A digest of the protocol: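 BAM was expressed with 0.5 mM IPTG for 3 h, extracted from membranes in DDM and Ni-NTA purified. ITC ran at 25°C in duplicate: 20 μM BAM in 1xPBS with 0.05% DDM in the cell, 200 μM ligand in the syringe, 20 injections 300 s apart, stirring at 300 rpm. Ligand-into-buffer heats were measured as a control. Data were fitted to an independent binding model.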
For orientation: In ITC the heat of successive injections is recorded.

Data set [1] concerns the target BAM complex (BamABCDE), wild type (E. coli) (UniProt P0A940). In words: ITC.
In data set [2] the test system is Pseudomonas aeruginosa PAO1. In words: MIC, microbroth dilution. The class given is cell-based.
Data set [3] deals with P. aeruginosa pmrB 523C>T. In words: MIC, microbroth dilution. The settings on record: Pseudomonas aeruginosa. The data set is classed as cell-based. In general terms: Broth dilution looks for growth in wells or tubes with falling amounts of substance.
The subject of data set [4] is Klebsiella pneumoniae ATCC 700603. As to the kind of experiment: MIC, microbroth dilution. The class given is cell-based.
The subject of another data set is E. coli AR350 (mcr-1). As to the kind of experiment: MIC, microbroth dilution. The data set is classed as cell-based. To be noted: Escherichia coli.
In data set [5] the test system is Salmonella Typhimurium LT2 ATCC 19585. As to the kind of experiment: MIC, microbroth dilution, anaerobic. The data set is classed as cell-based. To be noted: Salmonella enterica, ATCC19585|TYPHIMURIUM
Data set [6] concerns Acinetobacter baumannii ATCC 17978. In words: MIC, microbroth dilution. The data set is classed as cell-based. To be noted: ATCC17978.
Data set [7] concerns Enterobacter cloacae ATCC 13047. In words: MIC, microbroth dilution, anaerobic. The settings on record: ATCC13047. The class given is cell-based.
The test system of data set [8] is Proteus mirabilis KLE 2600. In words: MIC, microbroth dilution, anaerobic. The class given is cell-based. To be noted: KLE2600.
For data set [9], the system named is Mycobacterium tuberculosis mc^26020. In words: MIC, resazurin. The class given is cell-based. On the technique in general: Alamar Blue is a resazurin reagent that responds to reducing activity.
Data set [10] relates to Bacteroides fragilis ATCC 25285. As to the kind of experiment: MIC, microbroth dilution, anaerobic. The data set is classed as cell-based. The settings on record: ATCC25285.
Data set [11] relates to Bacteroides xylanisolvens KLE 2253. As to the kind of experiment: MIC, microbroth dilution, anaerobic. The data set is classed as cell-based. To be noted: KLE2253.
In data set [12] the test system is Bacteroides caccae KLE 2423. As to the kind of experiment: MIC, microbroth dilution, anaerobic. The class given is cell-based. To be noted: KLE2423.
Data set [13] concerns Faecalibacterium prausnitzii KLE 2243. As to the kind of experiment: MIC, microbroth dilution, anaerobic. The data set is classed as cell-based. The settings on record: KLE2243.
For data set [14], the system named is Haemophilus parainfluenzae KLE 2367. As to the kind of experiment: MIC, microbroth dilution, anaerobic. The class given is cell-based. To be noted: KLE2367.
Data set [15] concerns Stenotrophomonas maltophilia KLE 11416. As to the kind of experiment: MIC, microbroth dilution, anaerobic. The class given is cell-based. The settings on record: KLE11416.
The nature of data set [16]: Cytotoxicity, microplate Alamar Blue assay. The settings on record: human, HepG2 liver hepatocellular carcinoma cells (ATCC HB-8065). The data set is classed as cell-based. A digest of the protocol:
(§1)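 FaDu, HepG2 and HEK293-RFP cells were grown in Eagle's MEM with 10% FBS at 37°C, 5% CO2. Cells were seeded in exponential growth, and after 24 h the medium was replaced with fresh medium holding 2-fold serial dilutions of test compound made in water. After 72 h, resazurin was added to a final 0.15 mM. […] was read 3 h later. Biological replicates.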

The nature of data set [17]: Cytotoxicity, microplate Alamar Blue assay. The class given is cell-based. To be noted: human, FaDu pharynx squamous cell carcinoma cells (ATCC HTB-43). A digest of the protocol: as §1
Data set [18] is described as follows: Cytotoxicity, microplate Alamar Blue assay. The data set is classed as cell-based. To be noted: human. A digest of the protocol:
as §1

Data set [19] concerns E. coli clinical isolates. As to the kind of experiment: microbe, parasite or virus in culture. The data set is classed as cell-based. The settings on record: Escherichia coli, E. coli ESBL JMI 1043856.
Data set [20] deals with K. pneumoniae clinical isolates. As to the kind of experiment: microbe, parasite or virus in culture. The data set is classed as cell-based. To be noted: Klebsiella pneumoniae, K. pneumoniae ESBL JMI 1052654.
A further data set concerns E. coli. The settings on record: cited from earlier work.
The next data set relates to K. pneumoniae. To be noted: cited from earlier work.
A further data set has as its system E. coli MG1655. In words: LPS binding assay. To be noted: LPS from E. coli O55:B5, 0.5–100 μg ml^−1. The class given is cell-based. A digest of the protocol: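 Microbroth dilution: E. coli MG1655 at OD600 0.001 in cation-adjusted MHIIB was added to wells holding purified E. coli O55:B5 LPS (0.5–100 μg ml−1) plus serially diluted test compound or polymyxin B. Plates were incubated overnight at 37°C. The growth-inhibiting concentration was read by eye, with and without LPS.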

≈ marks a conversion by molar mass, not a printed value.

For the molecule WNWSKSF, the “inhibition of BAM-ND activity” value on BAM complex, wild type is given as “only minimal effects”; at BAM complex, wild type (listed as linear peptide), “no inhibitory activity”. Besides, the “binding to BAM by ITC” value at WT BAM (BamA of BAM) is “no binding”.

Usually Kd stands for the free concentration of one partner at which half of the binding sites on the other are occupied at equilibrium, for simple one-to-one binding. In data set [1], darobactin (peptide) registered a Kd of 1.2 µM and a dH of -25 kcal/mol.

As usually defined, the IC50 is the midpoint of a concentration-inhibition curve. A lower IC50 goes with greater potency. For `CC1(C)S[C@@H]2[C@H](NC(=O)[C@H](N)c3ccccc3)C(=O)N2[C@H]1C(=O)O` [ampicillin], the MIC in data set [2] was over 128 µg/mL; in data set [3], over 128 µg/mL; in [4] (ATCC700603), 128 µg/mL (≈ 366 µM); in [4] (ATCC700603, K. pneumoniae ATCC700603 (SHV-18)) it was over 128 µg/mL; in the data set with E. coli AR350 (mcr-1) it was over 128 µg/mL; in [5], 2 µg/mL (≈ 5.72 µM). The MIC in data set [6] is 64 µg/mL (≈ 183 µM); in data set [7], over 128 µg/mL; in data set [8] it was over 128 µg/mL; in data set [9] it was 16 µg/mL (≈ 45.8 µM); in data set [10] it was 128 µg/mL (≈ 366 µM); in data set [11], 1 µg/mL (≈ 2.86 µM). For the same molecule, the MIC was 2 µg/mL (≈ 5.72 µM) in data set [12]; 64 µg/mL (≈ 183 µM) in data set [13]; 128 µg/mL (≈ 366 µM) in data set [14]; over 128 µg/mL in data set [15]; over 128 µg/mL in data set [19]; over 128 µg/mL in data set [20]. Moreover, the IC50 at 72 h in [16], in data set [17] and in data set [18] was over 128 µg/mL throughout.

As to `NC(N)=NC(=O)CC(Nc1nc(N=C(N)N)nc(NC2CCC(NC(=O)Cn3nnc(-c4ccc(F)cc4)n3)CC2)n1)C1CC1` (centres unmarked) [MRL-494], the MIC is 15 µg/mL (≈ 24.1 µM) in the data set with E. coli and 62 µg/mL (≈ 99.6 µM) with K. pneumoniae.

On to polymyxin B, for which, in the data set on E. coli MG1655, the “effect of added purified LPS on antibiotic activity (MIC)” value was “antagonized polymyxin activity”.
